Laboratory results: ChEMBL document CHEMBL4177576, “Linker structure-activity relationships in fluorodeoxyglucose chlorambucil conjugates for tumor-targeted chemotherapy” (Bioorg Med Chem, 2017)
Calls of active or inactive are those of the source. The calls are words filed in the database; no cut-off is given here.

How the values were obtained:
PA-1 = experiment: Cytotoxicity against human PA1 assessed as inhibition of cell growth incubated for 48 hrs by resazurin reduction test; assay type: functional, cell-based; details: PA-1, 48 h
Summary of the method: (§1)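 Monolayers grown in MEM with 10% fetal calf serum, pyruvate, vitamins, non-essential amino acids and gentamicin at 37 °C, 5% CO2. Cells were seeded at 5×10^3/well and left 16 h to adhere. Compounds were added from DMSO stocks (final 0.5% DMSO) for 48 h continuous exposure, in triplicate. Resazurin 25 μg/mL was then added for 1 h and fluorescence read at 530/590 nm. IC50 was taken from concentration–cell number curves as % of control after blank subtraction.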

MCF7 = experiment: Cytotoxicity against human MCF7 assessed as inhibition of cell growth incubated for 48 hrs by resazurin reduction test; assay type: functional, cell-based; details: MCF7, 48 h; summary of the method: as §1
M4Beu cell line = experiment: Cytotoxicity against human M4Beu assessed as inhibition of cell growth incubated for 48 hrs by resazurin reduction test; assay type: functional, cell-based; summary of the method: as §1
PC-3 = experiment: Cytotoxicity against human PC3 assessed as inhibition of cell growth incubated for 48 hrs by resazurin reduction test; assay type: functional, cell-based; details: PC-3, 48 h; summary of the method: as §1
Fibroblast = experiment: Cytotoxicity against human fibroblasts assessed as inhibition of cell growth incubated for 48 hrs by resazurin reduction test; assay type: cell-based; summary of the method: as §1
A549 = experiment: Cytotoxicity against human A549 assessed as inhibition of cell growth incubated for 48 hrs by resazurin reduction test; assay type: functional, cell-based; details: A549, 48 h; summary of the method: as §1
A549 (Homo sapiens) [1] = experiment: Cytotoxicity against human A549 assessed as inhibition of cell growth up to 200 uM incubated for 48 hrs in presence of 50 uM chlorambucil by resazurin reduction test
A549 (Homo sapiens) [2] = experiment: Cytotoxicity against human A549 assessed as inhibition of cell growth up to 200 uM incubated for 48 hrs in absence of 50 uM chlorambucil by resazurin reduction test

Structure (SMILES): CC(=O)OC[C@H]1O[C@@H](OC(=O)NCC(=O)Nc2ccc(NC(=O)CCCc3ccc(N(CCCl)CCCl)cc3)cc2)[C@H](F)[C@@H](OC(C)=O)[C@@H]1OC(C)=O
- IC50 (PA-1): 0.8 µM
- IC50 (MCF7): 13 µM
- IC50 (M4Beu cell line): 18 µM
- IC50 (PC-3): 6.5 µM
- IC50 (Fibroblast): 10 µM
- IC50 (A549): 13 µM

Structure (SMILES): CC(=O)OC[C@H]1O[C@@H](OC(=O)Nc2ccc(NC(=O)CCCc3ccc(N(CCCl)CCCl)cc3)cc2)[C@H](F)[C@@H](OC(C)=O)[C@@H]1OC(C)=O
- IC50 (PA-1): 1.2 µM
- IC50 (MCF7): 35 µM
- IC50 (M4Beu cell line): 29 µM
- IC50 (PC-3): 3.6 µM
- IC50 (Fibroblast): > 50 µM
- IC50 (A549): 2 µM

Structure (SMILES): CC(=O)OC[C@H]1OC(OC(C)=O)[C@H](F)[C@@H](OC(C)=O)[C@@H]1OC(C)=O (stereo partly drawn)
- growth inhibition (GI) (A549 (Homo sapiens) [1]): Active
- growth inhibition (GI) (A549 (Homo sapiens) [2]): Active

Structure (SMILES): CC(=O)OC[C@H]1O[C@@H](OC(=O)Nc2ccc(NC(=O)CNC(=O)CCCc3ccc(N(CCCl)CCCl)cc3)cc2)[C@H](F)[C@@H](OC(C)=O)[C@@H]1OC(C)=O
- IC50 (PA-1): 1.3 µM
- IC50 (MCF7): 15 µM
- IC50 (M4Beu cell line): 31 µM
- IC50 (PC-3): 4.9 µM
- IC50 (Fibroblast): 21 µM
- IC50 (A549): 9 µM

Structure (SMILES): CC(=O)OC[C@H]1O[C@@H](NC(=O)CC(=O)NCCCc2ccc(N(CCCl)CCCl)cc2)[C@H](F)[C@@H](OC(C)=O)[C@@H]1OC(C)=O
- IC50 (PA-1): 0.4 µM
- IC50 (MCF7): 9 µM
- IC50 (M4Beu cell line): 12 µM
- IC50 (PC-3): 5 µM
- IC50 (Fibroblast): 13 µM
- IC50 (A549): 8 µM

Structure (SMILES): CC(=O)OC[C@H]1O[C@@H](NC(=O)c2ccc(NC(=O)CNC(=O)CCCc3ccc(N(CCCl)CCCl)cc3)cc2)[C@H](F)[C@@H](OC(C)=O)[C@@H]1OC(C)=O
- IC50 (PA-1): 13 µM
- IC50 (MCF7): 7 µM
- IC50 (M4Beu cell line): 17.8 µM
- IC50 (PC-3): 6 µM
- IC50 (Fibroblast): 8 µM
- IC50 (A549): 30 µM

Structure (SMILES): O=C(O)CCCc1ccc(N(CCCl)CCCl)cc1 [CHLORAMBUCIL]
- IC50 (PC-3): > 100 µM

Structure (SMILES): OC[C@H]1OC(O)[C@H](F)[C@@H](O)[C@@H]1O (stereo partly drawn)
- growth inhibition (GI) (A549 (Homo sapiens) [1]): Active
- growth inhibition (GI) (A549 (Homo sapiens) [2]): Active

Structure (SMILES): CC(=O)OC[C@H]1O[C@@H](Oc2ccc(NC(=O)CNC(=O)CCCc3ccc(N(CCCl)CCCl)cc3)cc2)[C@H](F)[C@@H](OC(C)=O)[C@@H]1OC(C)=O
- IC50 (PA-1): 1.5 µM
- IC50 (MCF7): 16 µM
- IC50 (M4Beu cell line): 15 µM
- IC50 (PC-3): 7 µM
- IC50 (Fibroblast): 17 µM

Structure (SMILES): CC(=O)OC[C@H]1O[C@@H](Oc2ccc(NC(=O)COC(=O)CCCc3ccc(N(CCCl)CCCl)cc3)cc2)[C@H](F)[C@@H](OC(C)=O)[C@@H]1OC(C)=O
- IC50 (PA-1): 7.6 µM
- IC50 (MCF7): > 50 µM
- IC50 (M4Beu cell line): > 50 µM
- IC50 (PC-3): > 50 µM
- IC50 (Fibroblast): 32.5 µM
- IC50 (A549): 39 µM

Structure (SMILES): CC(=O)OC[C@H]1O[C@@H](OC(=O)Nc2ccc(OC(=O)CCCc3ccc(N(CCCl)CCCl)cc3)cc2)[C@H](F)[C@@H](OC(C)=O)[C@@H]1OC(C)=O
- IC50 (PA-1): 6 µM
- IC50 (MCF7): > 50 µM
- IC50 (M4Beu cell line): > 50 µM
- IC50 (PC-3): > 50 µM
- IC50 (Fibroblast): > 50 µM
- IC50 (A549): 22 µM

Structure (SMILES): CC(=O)OC[C@H]1O[C@@H](NC(=O)COC(=O)CCCc2ccc(N(CCCl)CCCl)cc2)[C@H](F)[C@@H](OC(C)=O)[C@@H]1OC(C)=O
- IC50 (PA-1): 3.8 µM
- IC50 (MCF7): > 50 µM
- IC50 (M4Beu cell line): > 50 µM
- IC50 (PC-3): > 50 µM
- IC50 (Fibroblast): > 50 µM
- IC50 (A549): 15 µM

Structure (SMILES): CC(=O)OC[C@H]1O[C@@H](Oc2ccc(NC(=O)c3ccc(NC(=O)CCCc4ccc(N(CCCl)CCCl)cc4)cc3)cc2)[C@H](F)[C@@H](OC(C)=O)[C@@H]1OC(C)=O
- IC50 (MCF7): 3.4 µM
- IC50 (M4Beu cell line): 3 µM
- IC50 (PC-3): 2.1 µM
- IC50 (Fibroblast): 3 µM
- IC50 (A549): 6 µM

Structure (SMILES): CC(=O)OC[C@H]1O[C@@H](OC(=O)NCC(=O)Nc2ccc(OC(=O)CCCc3ccc(N(CCCl)CCCl)cc3)cc2)[C@H](F)[C@@H](OC(C)=O)[C@@H]1OC(C)=O
- IC50 (PA-1): 9 µM
- IC50 (MCF7): 39.5 µM
- IC50 (M4Beu cell line): 30 µM
- IC50 (PC-3): > 50 µM
- IC50 (Fibroblast): 32 µM
- IC50 (A549): 39 µM

Structure (SMILES): CC(=O)OC[C@H]1O[C@@H](Oc2ccc(NC(=O)CC(=O)NCCCc3ccc(N(CCCl)CCCl)cc3)cc2)[C@H](F)[C@@H](OC(C)=O)[C@@H]1OC(C)=O
- IC50 (PA-1): 2 µM
- IC50 (MCF7): 14 µM
- IC50 (M4Beu cell line): 13.8 µM
- IC50 (PC-3): 8 µM
- IC50 (Fibroblast): > 50 µM
- IC50 (A549): > 50 µM

Structure (SMILES): CC(=O)OC[C@H]1O[C@@H](OC(=O)c2ccc(NC(=O)CCCc3ccc(N(CCCl)CCCl)cc3)cc2)[C@H](F)[C@@H](OC(C)=O)[C@@H]1OC(C)=O
- IC50 (PA-1): 0.45 µM
- IC50 (MCF7): 6 µM
- IC50 (M4Beu cell line): 6 µM
- IC50 (PC-3): 4 µM
- IC50 (Fibroblast): 4 µM
- IC50 (A549): 1.7 µM

Structure (SMILES): CC(=O)OC[C@H]1O[C@@H](NC(=O)c2ccc(OC(=O)CCCc3ccc(N(CCCl)CCCl)cc3)cc2)[C@H](F)[C@@H](OC(C)=O)[C@@H]1OC(C)=O
- IC50 (PA-1): 4 µM
- IC50 (MCF7): > 50 µM
- IC50 (M4Beu cell line): > 50 µM
- IC50 (PC-3): > 50 µM
- IC50 (Fibroblast): > 50 µM
- IC50 (A549): 19 µM

Structure (SMILES): CC(=O)OC[C@H]1O[C@@H](Oc2ccc(NC(=O)CNC(=O)CNC(=O)CCCc3ccc(N(CCCl)CCCl)cc3)cc2)[C@H](F)[C@@H](OC(C)=O)[C@@H]1OC(C)=O
- IC50 (PA-1): 4 µM
- IC50 (MCF7): 32 µM
- IC50 (M4Beu cell line): > 50 µM
- IC50 (PC-3): 20 µM
- IC50 (Fibroblast): > 50 µM
- IC50 (A549): > 50 µM
